Sampled rows, rich in hits. Any-hit rate of the full collection: about 3%.
TAAR1 ag – human TAAR1 agonism; activation, % at 3 µM; AID 624467; CHO RD-HGA16 TAAR1, Fluo-8 calcium fluorescence; vehicle wells 0%, saturating PEA agonist 100%; Q96RJ0; 0.99% of 360,000 active;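 active = activation above the mean activation of all test compounds in the run plus 3 SD, cut at about 38% in these data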
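System: CHO-derived RD-HGA16 cells with stable Gα16 and human TAAR1 / Times: 17-24 h plating, Fluo-8 75 min 37 °C, 30 min RT / Technique: calcium-sensitive Fluo-8 signal, excitation 470-495, emission 515-575 nm / Measure: % activation relative to PEA EC100 response / Benchmarks: DMSO and PEA EC100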
M4 antag – blocks acetylcholine activation of human M4 receptor. P08173. 0.73% of 360,000 active. CHO-hM4 cells, ACh EC80, Fluo-8 calcium fluorescence. inhibition, % at 3 µM;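 active = inhibition above its plate's cutoff, the mean inhibition of sample wells plus 3 SD, cut at about 27% in these data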
Target sequence (P08173 whole entry, looked up): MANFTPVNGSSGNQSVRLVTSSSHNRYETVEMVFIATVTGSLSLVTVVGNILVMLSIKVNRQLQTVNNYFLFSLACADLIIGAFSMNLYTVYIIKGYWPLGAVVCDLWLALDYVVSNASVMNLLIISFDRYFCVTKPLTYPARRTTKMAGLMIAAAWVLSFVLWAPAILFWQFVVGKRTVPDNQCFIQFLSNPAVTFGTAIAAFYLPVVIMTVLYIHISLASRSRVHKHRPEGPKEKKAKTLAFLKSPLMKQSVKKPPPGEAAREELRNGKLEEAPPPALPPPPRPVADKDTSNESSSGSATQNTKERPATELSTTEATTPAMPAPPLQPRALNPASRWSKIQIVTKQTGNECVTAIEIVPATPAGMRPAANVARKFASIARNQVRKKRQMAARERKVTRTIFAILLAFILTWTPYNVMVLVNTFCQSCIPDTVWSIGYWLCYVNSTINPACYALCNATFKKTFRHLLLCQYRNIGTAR
M4 ag – CHRM4 agonism in calcium assay; AID 624127; CHO-K1 hM4/Gqi5, Fluo-8 calcium fluorescence; vehicle 0%, full acetylcholine response 100%; 0.14% of 360,000 active; P08173; activation, % at 3 µM;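 active = activation above the run mean over all test wells plus 3 SD, cut at about 32% in these data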;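 note: peak over basal fluorescence ratio per well then scaled between controls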
M4 PAM – positive allosteric modulators of human muscarinic M4 receptor; P08173; CHO-K1 hM4/Gqi5, Fluo-8 calcium fluorescence, ACh EC20; 0% = ACh EC20, 100% = maximal ACh; activation, % at 3 µM; 0.4% of 360,000 active; AID 624126;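 active = activation above its plate's cutoff, the mean activation of sample wells plus 3 SD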
TAAR1 antagonist – antagonists of human TAAR1. inhibition, % at 3 µM. CHO RD-HGA16 TAAR1, Fluo-8 calcium fluorescence, antagonist. 1.5% of 360,000 active. Q96RJ0;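 active = inhibition above a per-plate cutoff, the mean inhibition of test compounds on that plate plus 3 SD, cut at about 49% in these data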
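Test system – hTAAR1-expressing CHO RD-HGA16 cells, Gα16-coupled · Also added – β-PEA at EC80 concentration, post-compound challenge · Compound – 3 µM, single point · Incubation – dye loading 75 min at 37 °C, then 30 min room temperature · Measured by – Fluo-8 intracellular calcium dye fluorescence, real-time kinetic reads · Benchmarks – vehicle and agonist controls · Replicates – singlicate, one well per test compound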
Each line names hits and unclear results; the compound was inactive in the other large screens.

O=C(NCc1cccs1)c1cc(-c2cccs2)on1	none
C=C1C(=O)c2sccc2C(c2ccc(OC)c(OC)c2)C1COC(C)=O (configuration not stated)	M4 antag 30.2
O=[N+]([O-])c1ccc(N=Nc2c(Cl)cc(O)cc2Cl)cc1	TAAR1 antagonist 59
Cc1nnc(SCC(=O)N2N=C(c3ccc(Cl)cc3)CC2c2ccco2)[nH]c1=O (configuration not stated)	M4 PAM 23.5
Nc1cccc2cc(-c3ccccc3)oc12	M4 PAM 24.9
Fc1ccccc1CSc1ncnc2c1ncn2C1CCCCO1 (configuration not stated)	none
CCN1C(=O)[C@H]2[C@@H](c3ccc(-c4ccc(C(C)=O)cc4)cc3)N[C@@](Cc3ccccc3)(C(=O)OC)[C@H]2C1=O	M4 PAM 24
COc1ccc(C(=O)c2ccccc2)c(OCC(=O)N(C)C)c1	M4 PAM 23
O=C(NCCc1ccccc1)Nc1cccc(Cl)c1	none
CCOC(=O)C1CSCCS(=O)(=O)N1Cc1cccc(Cl)c1 (configuration not stated)	none (no result: M4 antag, M4 ag, M4 PAM)
O=C(CSc1ccc(-c2nc3ccccc3[nH]2)cn1)Nc1ccc(S(=O)(=O)NC2CC2)cc1	M4 antag 31.4
CCCN1C(=O)c2cccc3c(N4CCCCC4)ccc(c23)C1=O	none
O=Cc1ccc(/C=C2\c3ccccc3C(=O)N2c2ccccc2)o1	none (no result: M4 antag, M4 ag, M4 PAM)
COC(=O)C1=C(C)N(Cc2ccc(C(F)(F)F)cc2)C(=NCc2ccccc2C(F)(F)F)NC1c1ccc(F)cc1 (configuration not stated)	none (no result: M4 antag, M4 ag, M4 PAM)
CC1CCN(C(C)C(=O)Nc2ccc(S(=O)(=O)N3CCCC3)cc2)CC1 (configuration not stated)	M4 antag 78
O=C(NC(=O)N1CCN(C(c2ccccc2)c2ccccc2)CC1)c1ccccc1	M4 antag 29.8
C[C@]12CCC(=O)C=C1CC[C@@H]1[C@@H]2CC[C@@]2(C)[C@H]1CC[C@@]21CCC(=O)O1	M4 antag 30.2
OC(CNCCC1C=Nc2ccccc21)Cn1c2ccc(Cl)cc2c2cc(Cl)ccc21 (configuration not stated)	TAAR1 ag 39.7, M4 antag 36.6
O=C(COC(=O)c1ccccc1C(=O)OCC(=O)NCCc1c[nH]c2ccccc12)NCCc1c[nH]c2ccccc12	M4 antag 43, TAAR1 antagonist 76
Cc1ccc(CNC(=O)CCC(=O)Nc2nnc(C3CCCCC3)s2)cc1	none
O=C(CN1C(=O)NC2(CCSC2)C1=O)NCc1ccccc1 (configuration not stated)	M4 PAM 17.8
COc1ccc(NC(=O)Cc2csc(NC(=O)Nc3ccccc3OC)n2)cc1	TAAR1 antagonist 49
O=C(NCCn1cc(SCc2ccccc2)c2ccccc21)c1ccccc1F	TAAR1 antagonist 64
CCCCCCSc1cccc(-c2nc3ccc(Cl)cn3c2NCCCC)c1	none
CCOC(=O)C1=C(C(=O)OCC)C2N(Cc3ccc(Br)cc3)c3ccccc3[C@@]23C[C@@H](C(=O)OC)N(S(=O)(=O)c2ccc(OC)cc2)C3=N1 (some centres not stated)	none (no result: M4 antag, M4 ag, M4 PAM)
CCOc1ccc(NS(=O)(=O)c2ccc(NC(=O)C3CCCO3)cc2)cc1 (configuration not stated)	TAAR1 ag 39
CCCNC(=O)N1CCN(C(c2ccccc2)c2ccccc2)CC1	none
Cc1ccc(N(C)S(=O)(=O)c2cccc(C(=O)OCC(=O)c3c(N)n(C)c(=O)n(C)c3=O)c2)cc1	M4 antag 30, TAAR1 antagonist 66
Cc1cc(C(=O)NCc2cccnc2)n(-c2ccccc2)n1	M4 antag 35
C[C@@H](CO)NC(=O)c1[nH]cnc1C(=O)Nc1cccc(Cl)c1	none
Cc1ccccc1CS(=O)(=O)c1nnc([C@H](Cc2ccccc2)NC(=O)OC(C)(C)C)o1	M4 antag 78.8
O=C(C(=O)N(Cc1ccccc1)Cc1ccccc1)c1c(-c2ccccc2)[nH]c2ccccc12	M4 antag 31.1, TAAR1 antagonist 74.9
O=C(/C=C/c1ccc(Cl)cc1Cl)NCCN1CCOCC1	M4 PAM 29.5
Cc1ccc(C(=O)Nc2ccc(C(=O)N/N=C/c3cccnc3)cc2)cc1	none
O=C(COC(=O)c1ccccc1O)NCCc1c[nH]c2ccccc12	none
CN1CCN(C2Cc3ccccc3Sc3ccc(Cl)cc32)CC1 (configuration not stated)	M4 antag 52
Cc1ccc(C(=O)CSc2cc(C)nc(SCC(=O)c3ccccc3)n2)cc1	TAAR1 antagonist 54.4
O=C1C=CC(=Nc2cccc3c2C(=O)c2ccccc2-3)O1	M4 ag 67 (no result: TAAR1 ag, TAAR1 antagonist)
COC(=O)[C@]12C[C@H](CC(=O)N3CCN(C(=O)c4ccco4)CC3)C(=O)N(Cc3ccc4c(c3)OCO4)C1=C[C@H](C(C)(C)C)O[C@@H]2C	none (no result: M4 antag, M4 ag, M4 PAM)
O=[N+]([O-])c1ccc(S(=O)Cc2ccccc2)c([N+](=O)[O-])c1 (configuration not stated)	M4 antag 77
CCCCOc1ccc(S(=O)(=O)NC(=O)C2(C)CCN2C(=O)c2c(C)noc2C)cc1 (configuration not stated)	M4 PAM 19
COc1ccc(NC(=O)/C(Cl)=C(/Cl)S(=O)Cc2ccc(Cl)cc2)cn1 (configuration not stated)	M4 antag 30.2, TAAR1 antagonist 51.7
CCOC(=O)CSc1nc2cc(C(=O)N3CCC(C(N)=O)CC3)ccc2c(=O)n1-c1ccccc1	none (no result: TAAR1 ag, TAAR1 antagonist)
COc1cc(-c2noc(C)c2-c2ccc3[nH]ccc3c2)cc(OC)c1OC	none (no result: TAAR1 ag, TAAR1 antagonist)
Cn1c(NC(=O)c2cccc(Cn3cc(Cl)cn3)c2)nc2ccccc21	none
CCN(CC)S(=O)(=O)c1ccc(N2CCOCC2)c(NC(=O)c2[nH]c(C)c(C(C)=O)c2C)c1	M4 PAM 28.9
Cc1ccccc1OCCOc1cccc(/C=N/NC(=O)Cc2nnc(N)s2)c1	TAAR1 antagonist 49
Cc1ccccc1C(=O)Oc1ccc(-c2csnn2)cc1	none
Cc1cc(C)c(-c2c(O)c3cccc4c3n(c2=O)CCC4)c(C)c1	none
COc1ccccc1-c1cn(CC[C@@H]2CC[C@H](NC(=O)C3CCC3)[C@@H](CO)O2)nn1	none
COc1cc(/C=C/C(=O)N2CCCc3ccccc32)cc(OC)c1OC	TAAR1 antagonist 52
O=C1[C@@H]2CSCCS(=O)(=O)N2C(=O)N1C1CCCCC1	none (no result: M4 antag, M4 ag, M4 PAM)
O=C(Nc1ccc(-n2ccc(C(F)(F)F)n2)cc1)Nc1cccc(Cl)c1	M4 antag 27
COc1ccc(/C(C)=N/NC(=O)c2nnn(-c3nonc3N)c2-c2cccs2)cc1OC	none
CC(C)C[C@@H](CO)N(Cc1ccccc1)S(=O)(=O)N(Cc1ccccc1)[C@@H](CO)CC(C)C	none (no result: TAAR1 ag, TAAR1 antagonist)
CCOC(=O)N(C)[C@H]1C[C@H]2c3[nH]c4ccccc4c3CCN2C(=O)[C@H]1[C@H](C)O	none (no result: M4 antag, M4 ag, M4 PAM)
CCc1c(C)nc2ncnn2c1NCCc1ccc(Cl)cc1	none

Source: PubChem BioAssay
